PP5 primary – blocks human protein phosphatase 5 activity; inhibition, % at 6.7 µM; purified PP5c, OMFP substrate fluorescence; hit rate 0.18% among 320,000;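 active means inhibition above the campaign's mean inhibition across all tested compounds plus 3 SD, cut at about 9.5% in these data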;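 further: 0% = DMSO only and 100% = 100 µM cantharidin control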
HCV core dimer – HCV core protein dimerization inhibition. TR-FRET GST/Flag-core106 dimerization, 1536-well. inhibition, % at 5 µM. hit rate 0.33% among 300,000;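 active means inhibition above the mean of all tested compounds plus 3 SD, set per screening campaign, cut at about 45% in these data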
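Assay system: tagged HCV core106 pair (GST and Flag); medium: KF-containing HEPES buffer, pH 7.45, DTT, CHAPS, BSA; also added: Eu donor and XL665 acceptor anti-tag antibodies; dosing: 5 µM single dose; timing: compound-protein-antibody incubation 4 h at 22.5 °C; signal: TR-FRET 671 and 617 nm emission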
Myeloid diff 2 – myeloid differentiation induction; ER-HoxA9 myeloid progenitors, lysozyme-GFP differentiation, flow cytometry; calls only at 10 µM; hit rate 1% among 360,000;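 active means normalized GFP-positive differentiation at or above the plate's own cutoff, the solvent-only control mean plus 3 SD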;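 further: cells exposed to compound for four days before flow analysis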
PP1 inh – blocks human PP1-alpha phosphatase, a PP5 counter-screen | purified PP1alpha, OMFP fluorescence | inhibition, % at 6.7 µM | hit rate 0.9% among 320,000;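 active means inhibition above the mean inhibition of all tested compounds plus 3 SD, computed separately for each screening campaign, cut at about 15% in these data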
Target sequence (P62136 whole entry, looked up): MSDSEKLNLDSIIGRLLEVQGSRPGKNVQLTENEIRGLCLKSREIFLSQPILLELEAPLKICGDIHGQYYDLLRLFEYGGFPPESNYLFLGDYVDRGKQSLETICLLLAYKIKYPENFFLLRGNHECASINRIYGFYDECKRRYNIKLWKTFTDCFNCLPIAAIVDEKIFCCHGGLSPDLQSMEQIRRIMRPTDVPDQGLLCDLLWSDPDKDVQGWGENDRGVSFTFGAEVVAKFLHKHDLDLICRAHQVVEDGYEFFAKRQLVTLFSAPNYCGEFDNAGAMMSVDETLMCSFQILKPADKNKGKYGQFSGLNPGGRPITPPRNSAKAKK
CTSL1 counter – counter-screen for PFM18AAP inhibitors: inhibitors of F. hepatica cathepsin L1. recombinant F. hepatica cathepsin L1, Z-Leu-Arg-MCA fluorescence. inhibition, % at 5.96 µM. hit rate 0.49% among 300,000;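 active means inhibition above the mean of all tested compounds plus 3 SD, set per screening campaign, cut at about 17% in these data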;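 further: 0% = plate median of test compound wells and 100% = 1 µM Z-Phe-Ala-diazomethylketone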
NadD block – blocks S. aureus nicotinate mononucleotide adenylyltransferase; inhibition, % at 20 µM; hit rate 0.78% among 360,000; purified NadD enzyme, colorimetric absorbance read-out; AID 602399; in the data active means inhibition above about 26%
An asterisk follows results filed as active. Shown are actives, neighbours in structure and some others; about 3.1% of the full set was active somewhere.

Screening CN1CCN(S(=O)(=O)NC[C@H]2O[C@@H](n3cnc4c(N)ncnc43)[C@H](O)[C@@H]2O)CC1 returned Myeloid diff 2 active and NadD block 1.
Screening COc1ccc(N2CCN(C(=O)c3ccc(S(=O)(=O)N4CCOCC4)cc3)CC2)cc1 returned PP5 primary -1, HCV core dimer 3, Myeloid diff 2 active, PP1 inh 2, CTSL1 counter -2 and NadD block 2.
For CC(=O)Nc1ccc(S(=O)(=O)N(C)CC(=O)N/N=C/c2ccncc2)cc1 the results were PP5 primary 3, HCV core dimer -16, Myeloid diff 2 inactive, PP1 inh -5, CTSL1 counter -6 and NadD block -6.
`N#Cc1ccc(CN2CCN(C(=O)c3cc(C4CC4)nn3-c3ccccc3)CC2)cc1` gave PP5 primary 1, Myeloid diff 2 inactive, PP1 inh 4 and NadD block 7.
`Cc1cc(C)cc(N2CC(C(=O)NC3CCCCC3)CC2=O)c1` (stereo not given) gave PP5 primary 1, HCV core dimer -2, Myeloid diff 2 inactive, PP1 inh 1, CTSL1 counter -1 and NadD block -4.
`Oc1ccc(N=Cc2ccc(O)c(O)c2)cc1` gave PP5 primary 3, HCV core dimer -17, Myeloid diff 2 inactive, PP1 inh 9, CTSL1 counter 46* and NadD block 29.
`Cc1ccc2c(c1)N(S(=O)(=O)c1ccc(CN3C(=O)c4cccnc4C3=O)s1)CCO2` gave PP5 primary 2, HCV core dimer -41, Myeloid diff 2 inactive, PP1 inh 4, CTSL1 counter -1 and NadD block -3.
CCC(CC)c1nnc(NC(=O)c2ccc(S(=O)(=O)N3CCc4ccccc4C3)cc2)s1 was read as PP5 primary -1, HCV core dimer 10, Myeloid diff 2 inactive, PP1 inh -2, CTSL1 counter -2 and NadD block 9.
O=C(Nc1ccc(F)cc1)Nc1nnc(Cc2ccccc2)s1 was read as PP5 primary 0, HCV core dimer 7, Myeloid diff 2 inactive, PP1 inh 17*, CTSL1 counter 0 and NadD block -5.
CCC(C)C(NC(=O)OC(C)(C)C)C(=O)NCc1ccco1 (stereo not given) was read as PP5 primary -2, HCV core dimer 2, Myeloid diff 2 inactive, PP1 inh -1, CTSL1 counter 20* and NadD block -5.
For Cc1cc(C)cc(NC(=O)COC(=O)c2cccc(S(=O)(=O)N3CCCCC3)c2)c1 the results were PP5 primary 4, Myeloid diff 2 inactive, PP1 inh 2 and NadD block -10.
CN1CCN(C(=O)CCN2C(=O)/C(=C\c3ccc(Cl)cc3)SC2=S)CC1 was read as PP5 primary 0, HCV core dimer -5, Myeloid diff 2 inconclusive, PP1 inh 2, CTSL1 counter 0 and NadD block -6.
`Nc1ccc(N(c2ccccc2)c2ccc(N)cc2)cc1` gave PP5 primary 1, HCV core dimer 0, Myeloid diff 2 inactive, PP1 inh 17*, CTSL1 counter -3 and NadD block 22.
O=C(NN1C(=O)/C(=C/c2ccc(O)cc2)SC1=S)c1cccc(O)c1 was read as PP5 primary -2, HCV core dimer -22, Myeloid diff 2 inactive, PP1 inh -8, CTSL1 counter 20* and NadD block -5.
O=C(OCC(=O)N1N=C(c2ccc(Cl)cc2)CC1c1ccco1)c1ccco1 (stereo not given) was read as PP5 primary 2, HCV core dimer 17, Myeloid diff 2 inactive, PP1 inh -3, CTSL1 counter -27 and NadD block 2.
Screening CC(CNC(=O)CN(C)CC(=O)Nc1ccccc1Br)c1ccccc1 (stereo not given) returned Myeloid diff 2 inactive and NadD block 3.
NC(=O)c1ccsc1NC(=O)c1ccc(S(=O)(=O)N2CCCCC2)cc1 was read as PP5 primary 5, HCV core dimer 7, Myeloid diff 2 inactive, PP1 inh 1, CTSL1 counter 37* and NadD block -3.
Screening CCOc1ncccc1C(=O)OCC(=O)Nc1cc(C(C)(C)C)ccc1OC returned Myeloid diff 2 inactive and NadD block -3.
Screening C[C@@H]1Cn2cnc(C(=O)N[C@@H](Cc3c[nH]c4ccccc34)C(=O)OC(C)(C)C)c2C(=O)N1 returned Myeloid diff 2 inactive and NadD block 17.
Screening Cc1ccnc(NC(=O)CCC(=O)N(CC(=O)NCc2ccccc2)Cc2ccc(F)cc2)c1 returned PP5 primary -1, HCV core dimer -15, Myeloid diff 2 active, PP1 inh 3, CTSL1 counter 4 and NadD block -3.
`CCS(=O)(=O)c1nn2c(N)c(/C=C3/C=CC(=O)C(OC)=C3)c(=O)nc2s1` gave PP5 primary 1, HCV core dimer -18, Myeloid diff 2 inactive, PP1 inh -2, CTSL1 counter 7 and NadD block -3.
For Cc1cc(/C=C2/C(=O)N(C)C(=S)N2C)ccc1N1CCCC1 the results were PP5 primary 3, HCV core dimer -16, Myeloid diff 2 inactive, PP1 inh 2, CTSL1 counter 1 and NadD block 1.
CCOc1ccc(NC(=O)C2CC(=O)N3CCCN=C3S2)cc1 (stereo not given) was read as PP5 primary -1, HCV core dimer 50*, Myeloid diff 2 inactive, PP1 inh 8, CTSL1 counter 1 and NadD block -4.
CCOc1ccc(CNc2ccc(N3CCCC3)cc2)cc1 was read as PP5 primary 1, HCV core dimer 2, Myeloid diff 2 inactive, PP1 inh 16*, CTSL1 counter -5 and NadD block 14.
`CCCCNC(=O)CO/N=C(\C)c1cc2ccccc2o1` gave PP5 primary 0, HCV core dimer -3, Myeloid diff 2 active, PP1 inh 1, CTSL1 counter 5 and NadD block 5.
Screening COc1nc(N)nc(NC(=O)c2cccs2)c1N=O returned PP5 primary -2, HCV core dimer -7, Myeloid diff 2 inconclusive, PP1 inh -4, CTSL1 counter 50* and NadD block -3.
For O=C1CC2(CCOCC2)Oc2ccc3ccccc3c21 the results were PP5 primary 0, HCV core dimer 9, Myeloid diff 2 inactive, PP1 inh -2, CTSL1 counter 2 and NadD block -2.
Screening Cc1ccc[n+](CC(=O)Nc2cccc([N+](=O)[O-])c2)c1 returned PP5 primary -2, HCV core dimer 5, Myeloid diff 2 inactive, PP1 inh -6, CTSL1 counter 2 and NadD block 7.
`Cc1ccc(-c2nnn(CC(=O)Nc3ccc(S(=O)(=O)N4CCC(C)CC4)cc3)n2)cc1` gave PP5 primary 3, HCV core dimer 4, Myeloid diff 2 inactive, PP1 inh 16*, CTSL1 counter 0 and NadD block 11.

Screening data (PubChem BioAssay)
